Test results as given in ChEMBL document CHEMBL4680079, “Discovery of a Quinoline-4-carboxamide Derivative with a Novel Mechanism of Action, Multistage Antimalarial Activity, and Potent in Vivo Efficacy” (J Med Chem, 2016).
Activity calls are given as the source filed them. The calls are words filed in the database; no cut-off is given here.

Legend:
Plasmodium berghei [1] = assay: Antiplasmodial activity against Plasmodium berghei ANKA infected in NMRI mouse assessed as survival days at 30 mg/kg, po QD for 4 days; type: functional; details: time 4 day
Plasmodium berghei [2] = assay: Antiplasmodial activity against Plasmodium berghei ANKA infected in NMRI mouse assessed as survival days at 10 mg/kg, po QD for 4 days; type: functional; details: time 4 day
Plasmodium yoelii = assay: Antiplasmodial activity against Plasmodium yoelli liver stage forms; type: functional, organism-based
[3] = Half-life in Sprague-Dawley rat at 1 mg/kg, iv administered as bolus dose by UPLC-MS/MS analysis; type: ADME, organism-based; details: in vivo, 1 mg/kg
Procedure, shortened: (§1)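 Male Sprague Dawley rats (n=3/route) received an iv bolus solution at 1 mg free base/kg (5 mL/kg; 5% DMSO in saline). Blood sampled from 5 min to 30 or 48 h post-dose, mixed with two volumes water, frozen, then analysed by UPLC-MS/MS. Parameters derived from the blood concentration-time curve.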

Plasmodium falciparum [4] = assay: Antiplasmodial activity against late stage (IV/V) Plasmodium falciparum NF54 gametocytes transfected with GFP-LUC assessed as growth inhibition incubated for 72 hrs by mitotracker Red-CMXROS dye based fluorescence microscopic analysis; type: functional, organism-based; details: NF54, 72 h
Procedure, shortened: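 NF54 pfs16-LUC-GFP stage IV–V gametocytes (10% parasitaemia, 0.1% haematocrit) exposed to compound in 0.4% DMSO, three concentrations per log, for 72 h at 37°C under 5% CO2/5% O2/90% N2. MitoTracker Red CM-H2Xros then added for 16 h and viable gametocytes counted by imaging.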

[5] = Half-life in NMRI mouse at 1 mg/kg, iv administered as bolus dose by UPLC-MS/MS analysis; type: ADME, organism-based; details: in vivo
Plasmodium berghei [6] = assay: Antiplasmodial activity against Plasmodium berghei infected in NMRI mouse assessed as reduction in parasitemia at 3 mg/kg, po QD for 4 days; type: functional; set-up: scale not given: the % may be the effect or the level left; details: time 4 day
Procedure, shortened: (§2)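 Female NMRI mice (n=3 per group, randomized, not blinded) infected with GFP-transfected P. berghei ANKA. Oral dosing once daily for 4 days in 10% DMSO/40% PEG400/50% water or HPMC suspension vehicle. Parasitaemia measured by flow cytometry on blood collected 96 h after infection. Mice watched for toxicity over 4 h post-dose each day.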

Plasmodium berghei [7] = assay: Antiplasmodial activity against GFP-transfected Plasmodium berghei ANKA infected in NMRI mouse assessed as reduction in parasitemia by measuring effective dose administered once daily oral dose for 4 days; type: functional; details: 96 h, time 4 day; procedure, shortened: as §2
MRC5 = assay: Antiproliferative activity against human MRC5 cells assessed as reduction in cell viability after 68 hrs by resazurin dye based fluorescence assay; details: MRC5, 68 h
Procedure, shortened: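 MRC-5 fibroblasts plated overnight as monolayers, exposed to compound pre-diluted in MEM for 68 h. Resazurin then added (final 50 μM) for 3 h, fluorescence read at ex 528/em 590 nm. Signal converted to % inhibition against high- and no-inhibition controls. Plates accepted at Z' > 0.5.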

[8] = Clearance in Sprague-Dawley rat blood at 1 mg/kg, iv administered as bolus dose by UPLC-MS/MS analysis; type: ADME, organism-based; procedure, shortened: as §1
Plasmodium berghei [9] = assay: Antiplasmodial activity against Plasmodium berghei ANKA infected in NMRI mouse assessed as reduction in parasitemia at 1 mg/kg, po QD for 4 days; type: functional; set-up: scale not given: the % may be the effect or the level left; details: time 4 day; procedure, shortened: as §2
[10] = Volume of distribution at steady state in NMRI mouse at 1 mg/kg, iv administered as bolus dose by UPLC-MS/MS analysis; type: ADME, organism-based; details: in vivo
[11] = Blood clearance in NMRI mouse at 1 mg/kg, iv administered as bolus dose by UPLC-MS/MS analysis; type: ADME, organism-based
Plasmodium falciparum [12] = assay: Antiplasmodial activity against drug resistant Plasmodium falciparum V1/S by [3H]hypoxanthine incorporation assay; type: functional, organism-based
Procedure, shortened: (§3)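 Strains (K1, W2, 7G8, TM90C2A, D6, V1/S resistant; NF54 sensitive) cultured by the Trager and Jensen method; EC50 determined in vitro from [3H]hypoxanthine incorporation.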

Plasmodium falciparum [13] = assay: Antiplasmodial activity against chloroquine-sensitive Plasmodium falciparum 3D7 infected in human red blood cells assessed as growth inhibition by SYBR Green fluorescence assay; type: functional, organism-based, RBC; details: 3D7, Erythrocyte
Procedure, shortened: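 P. falciparum 3D7 grown in 5% human red cells in RPMI 1640 (pH 7.3) with 0.5% Albumax II, hypoxanthine and gentamicin at 37°C under 1% O₂/3% CO₂. Growth measured by SYBR green fluorescence (ex 485/em 528 nm), with mefloquine as assay control. EC50 calculated.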

[14] = Oral bioavailability in NMRI mouse at 10 mg/kg administered via gavage by UPLC-MS/MS analysis; type: ADME, organism-based; details: in vivo
Procedure, shortened: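 Female NMRI mice (n=3) dosed by oral gavage as a solution at 10 mg free base/kg (10 mL/kg; vehicle 5 or 10% DMSO, 40% PEG400). Blood levels measured by UPLC-MS/MS. Parameters derived from the blood concentration-time curve.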

Plasmodium berghei [15] = assay: Antiplasmodial activity against Plasmodium berghei ANKA infected in NMRI mouse assessed as cure rate at 30 mg/kg, po QD for 4 days; type: functional, organism-based; details: time 4.0 day; procedure, shortened: as §2
[16] = Intrinsic clearance in human liver microsomes at 0.5 uM in presence of NADPH incubated upto 30 mins by UPLC-MS/MS analysis; type: ADME, Microsome; details: 0.5 h
Procedure, shortened: (§4)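 Compound at 0.5 μM incubated with female CD1 mouse, male Sprague-Dawley rat or pooled human liver microsomes (0.5 mg/mL, 50 mM potassium phosphate, pH 7.4). Reaction started with excess NADPH. Samples taken at 0-30 min, quenched in acetonitrile, analysed by UPLC-MS/MS. Verapamil used as control, single time course.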

[17] = Intrinsic clearance in Sprague-Dawley rat liver microsomes at 0.5 uM in presence of NADPH incubated upto 30 mins by UPLC-MS/MS analysis; type: ADME, Microsome; details: 0.5 h; procedure, shortened: as §4
[18] = Intrinsic clearance in CD1 mouse liver microsomes at 0.5 uM in presence of NADPH incubated upto 30 mins by UPLC-MS/MS analysis; type: ADME, Microsome; details: 0.5 h; procedure, shortened: as §4
[19] = Volume of distribution at steady state in Sprague-Dawley rat at 1 mg/kg, iv administered as bolus dose by UPLC-MS/MS analysis; type: ADME, organism-based; details: in vivo, 1 mg/kg; procedure, shortened: as §1
Plasmodium berghei [20] = assay: Antiplasmodial activity against Plasmodium berghei ANKA infected in NMRI mouse assessed as survival days at 3 mg/kg, po QD for 4 days; type: functional; details: time 4 day
[21] = Tmax in NMRI mouse at 3 mg/kg, po administered as gavage by UPLC-MS/MS analysis; type: ADME, organism-based; details: in vivo
Plasmodium falciparum [22] = assay: Antiplasmodial activity against drug resistant Plasmodium falciparum K1 by [3H]hypoxanthine incorporation assay; type: functional, organism-based; procedure, shortened: as §3
[23] = AUC in Sprague-Dawley rat at 5 mg/kg, po administered via gavage by UPLC-MS/MS analysis; type: ADME, organism-based; set-up: dose 5 mg/kg; details: in vivo
Procedure, shortened: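 Male Sprague Dawley rats (n=3) gavaged with a solution at 5 mg free base/kg (10 mL/kg; 0.5% w/v HPMC, 0.4% v/v Tween 80, 0.5% v/v benzyl alcohol). Blood sampled at 5, 15, 30 min and 1, 2, 4, 6, 8, 24, 30, 48 h, diluted with two volumes water, analysed by UPLC-MS/MS.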

Plasmodium falciparum [24] = assay: Antiplasmodial activity against drug resistant Plasmodium falciparum D6 by [3H]hypoxanthine incorporation assay; type: functional, organism-based; procedure, shortened: as §3
Plasmodium berghei [25] = assay: Antiplasmodial activity against Plasmodium berghei ANKA infected in NMRI mouse assessed as survival days at 1 mg/kg, po QD for 4 days; type: functional; details: time 4 day

## O=C(NCCN1CCCC1)c1cc(-c2ccc(CN3CCOCC3)cc2)nc2ccc(F)cc12 [CABAMIQUINE]
Plasmodium berghei [1]
  Survival: >30 days
Plasmodium berghei [2]
  Survival: >30 days
Plasmodium yoelii
  EC50: 1 nM
[3]
  t1/2: 10 h
Plasmodium falciparum [4]
  EC50: 24 nM
[5]
  t1/2: 16 h
Plasmodium berghei [6]
  Activity: 99.9%
Plasmodium berghei [7]
  ED90: 0.1 mg/kg
MRC5
  EC50: 24000 nM
[8]
  clearance: 18 mL/min/kg
Plasmodium berghei [9]
  Activity: 99.9%
[10]
  Vdss: 15 L/kg
[11]
  clearance: 12 mL/min/kg
Plasmodium falciparum [12]
  EC50: 0.7 nM
Plasmodium falciparum [13]
  EC50: 1 nM
[14]
  bioavailability: 74%
Plasmodium berghei [15]
  Activity: Active
[16]
  CLH: <= 1.1 ml/min/g
[17]
  CLH: <= 0.8 ml/min/g
[18]
  CLH: < 0.5 mL/min/g
[19]
  Vdss: 15 L/kg
Plasmodium berghei [20]
  Survival: 25 days
[21]
  Tmax: 1 h
Plasmodium falciparum [22]
  EC50: 0.4 nM
[23]
  AUC: 3340 ng·h/mL
Plasmodium falciparum [24]
  EC50: 0.4 nM
Plasmodium berghei [25]
  Survival: 14 days
